According to ChEMBL document CHEMBL1153560, “In vitro activities of doripenem and six comparator drugs against 423 aerobic and anaerobic bacterial isolates from infected diabetic foot wounds” (2008):
Values after ≈ are worked out from the molar mass of the structure shown.

What was measured:
Format in all cases: functional
Clostridium perfringens = experiment: Antibacterial activity against Clostridium perfringens isolated from patient with diabetic foot infection after 44 to 48 hrs by agar dilution method
In short: (§1)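 Agar dilution per CLSI M11-A7. Twofold drug dilutions made on the test day and added to molten agar. Replicator-applied inoculum of 10^5 CFU/spot. Drug-free control plates inoculated before and after each drug set. Incubation at 37°C for 44 to 48 h, anaerobic chamber. MIC taken as the lowest concentration giving no growth or a marked change in growth versus controls.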

[1] = tested on: Anaerocolumna aminovalerica; experiment: Antibacterial activity against Clostridium aminovalericum isolated from patient with diabetic foot infection after 44 to 48 hrs by agar dilution method
In short: (§2)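 CLSI M11-A7 agar dilution: serial twofold drug dilutions made on the test day and added to molten agar. Spots of 10^5 CFU were applied by replicator, with drug-free control plates inoculated before and after each set. Incubation was 44 to 48 h at 37°C in an anaerobic chamber. MIC was the lowest concentration giving no growth or a marked change in growth versus controls.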

[2] = tested on: Enterocloster clostridioformis; experiment: Antibacterial activity against Clostridium clostridioforme isolated from patient with diabetic foot infection after 44 to 48 hrs by agar dilution method; in short: as §2
[Clostridium] innocuum [3] = Antibacterial activity against Clostridium innocuum isolated from patient with diabetic foot infection after 44 to 48 hrs by agar dilution method; in short: as §2
[4] = tested on: Clostridium malenominatum; experiment: Antibacterial activity against Clostridium malenominatum isolated from patient with diabetic foot infection after 44 to 48 hrs by agar dilution method; in short: as §2
Cutibacterium acnes = experiment: Antibacterial activity against Propionibacterium acnes isolated from patient with diabetic foot infection after 44 to 48 hrs by agar dilution method; in short: as §2
Anaerococcus prevotii [5] = experiment: Antibacterial activity against Anaerococcus prevotii isolated from patient with diabetic foot infection after 44 to 48 hrs by agar dilution method; in short: as §2
Finegoldia magna [6] = experiment: Antibacterial activity against Finegoldia magna isolated from patient with diabetic foot infection after 44 to 48 hrs by agar dilution method; in short: as §2
[7] = tested on: Peptoniphilus asaccharolyticus; experiment: Antibacterial activity against Peptoniphilus asaccharolyticus isolated from patient with diabetic foot infection after 44 to 48 hrs by agar dilution method; in short: as §2
[8] = tested on: Peptostreptococcus anaerobius; experiment: Antibacterial activity against Peptostreptococcus anaerobius isolated from patient with diabetic foot infection after 44 to 48 hrs by agar dilution method; in short: as §2
Parvimonas micra [9] = experiment: Antibacterial activity against Peptostreptococcus micros isolated from patient with diabetic foot infection after 44 to 48 hrs by agar dilution method; in short: as §2
Bacteroides fragilis [10] = experiment: Antibacterial activity against Bacteroides fragilis isolated from patient with diabetic foot infection after 44 to 48 hrs by agar dilution method; in short: as §2
Bacteroides stercoris = experiment: Antibacterial activity against Bacteroides stercoris isolated from patient with diabetic foot infection after 44 to 48 hrs by agar dilution method; in short: as §2
Bacteroides fragilis [11] = experiment: Antibacterial activity against Bacteroides fragilis isolated from patient with diabetic foot infection assessed as percent resistant isolates after 44 to 48 hrs by agar dilution method; in short: as §1
Bacteroides ovatus = experiment: Antibacterial activity against Bacteroides ovatus isolated from patient with diabetic foot infection assessed as percent resistant isolates after 44 to 48 hrs by agar dilution method; in short: as §1
[12] = tested on: Bacteroides thetaiotaomicron; experiment: Antibacterial activity against Bacteroides thetaiotaomicron isolated from patient with diabetic foot infection assessed as percent resistant isolates after 44 to 48 hrs by agar dilution method; in short: as §1
[13] = tested on: Bacteroides thetaiotaomicron; experiment: Antibacterial activity against Bacteroides thetaiotaomicron isolated from patient with diabetic foot infection after 44 to 48 hrs by agar dilution method; in short: as §2
Bacteroides uniformis [14] = experiment: Antibacterial activity against Bacteroides uniformis isolated from patient with diabetic foot infection after 44 to 48 hrs by agar dilution method; in short: as §2
Phocaeicola vulgatus = experiment: Antibacterial activity against Bacteroides vulgatus isolated from patient with diabetic foot infection after 44 to 48 hrs by agar dilution method; in short: as §2
[15] = tested on: Parabacteroides distasonis; experiment: Antibacterial activity against Parabacteroides distasonis isolated from patient with diabetic foot infection after 44 to 48 hrs by agar dilution method; in short: as §2
[16] = tested on: Porphyromonas asaccharolytica; experiment: Antibacterial activity against Porphyromonas asaccharolyticus isolated from patient with diabetic foot infection after 44 to 48 hrs by agar dilution method; in short: as §2
Porphyromonas somerae [17] = experiment: Antibacterial activity against Porphyromonas somerae isolated from patient with diabetic foot infection after 44 to 48 hrs by agar dilution method; in short: as §2
Bacteroides uniformis [18] = experiment: Antibacterial activity against Bacteroides uniformis isolated from patient with diabetic foot infection assessed as percent resistant isolates after 44 to 48 hrs by agar dilution method; in short: as §1
Parabacteroides merdae = experiment: Antibacterial activity against Parabacteroides merdae isolated from patient with diabetic foot infection assessed as percent resistant isolates after 44 to 48 hrs by agar dilution method; in short: as §1
[19] = tested on: Porphyromonas asaccharolytica; experiment: Antibacterial activity against Porphyromonas asaccharolyticus isolated from patient with diabetic foot infection assessed as percent resistant isolates after 44 to 48 hrs by agar dilution method; in short: as §1
Porphyromonas somerae [20] = experiment: Antibacterial activity against Porphyromonas somerae isolated from patient with diabetic foot infection assessed as percent resistant isolates after 44 to 48 hrs by agar dilution method; in short: as §1
Prevotella bivia = experiment: Antibacterial activity against Prevotella bivia isolated from patient with diabetic foot infection assessed as percent resistant isolates after 44 to 48 hrs by agar dilution method; in short: as §1
Clostridium cadaveris = experiment: Antibacterial activity against Clostridium cadaveris isolated from patient with diabetic foot infection assessed as percent resistant isolates after 44 to 48 hrs by agar dilution method; in short: as §1
[21] = tested on: Enterocloster clostridioformis; experiment: Antibacterial activity against Clostridium clostridioforme isolated from patient with diabetic foot infection assessed as percent resistant isolates after 44 to 48 hrs by agar dilution method; in short: as §1
[Clostridium] innocuum [22] = Antibacterial activity against Clostridium innocuum isolated from patient with diabetic foot infection assessed as percent resistant isolates after 44 to 48 hrs by agar dilution method; in short: as §1
[23] = tested on: Clostridium malenominatum; experiment: Antibacterial activity against Clostridium malenominatum isolated from patient with diabetic foot infection assessed as percent resistant isolates after 44 to 48 hrs by agar dilution method; in short: as §1
Anaerococcus prevotii [24] = experiment: Antibacterial activity against Anaerococcus prevotii isolated from patient with diabetic foot infection assessed as percent resistant isolates after 44 to 48 hrs by agar dilution method; in short: as §1
Anaerococcus tetradius = experiment: Antibacterial activity against Anaerococcus tetradius isolated from patient with diabetic foot infection assessed as percent resistant isolates after 44 to 48 hrs by agar dilution method; in short: as §1
Finegoldia magna [25] = experiment: Antibacterial activity against Finegoldia magna isolated from patient with diabetic foot infection assessed as percent resistant isolates after 44 to 48 hrs by agar dilution method; in short: as §1
[26] = tested on: Peptostreptococcus anaerobius; experiment: Antibacterial activity against Peptostreptococcus anaerobius isolated from patient with diabetic foot infection assessed as percent resistant isolates after 44 to 48 hrs by agar dilution method; in short: as §1
Parvimonas micra [27] = experiment: Antibacterial activity against Peptostreptococcus micros isolated from patient with diabetic foot infection assessed as percent resistant isolates after 44 to 48 hrs by agar dilution method; in short: as §1
Anaerococcus vaginalis = experiment: Antibacterial activity against Anaerococcus vaginalis isolated from patient with diabetic foot infection after 44 to 48 hrs by agar dilution method; in short: as §2

CCC[C@@H]1C[C@@H](C(=O)N[C@@H]([C@H]2O[C@H](SC)[C@H](O)[C@@H](O)[C@H]2O)[C@H](C)Cl)N(C)C1 [CLINDAMYCIN]
MIC50 (Clostridium perfringens): 1 µg/mL (≈ 2.35 µM)
MIC90 (Clostridium perfringens): 1 µg/mL (≈ 2.35 µM)
MIC50 [1]: 0.5 µg/mL (≈ 1.18 µM)
MIC90 [1]: 16 µg/mL (≈ 37.6 µM)
MIC50 [2]: 0.5 µg/mL (≈ 1.18 µM)
MIC90 [2]: 16 µg/mL (≈ 37.6 µM)
MIC50 ([Clostridium] innocuum [3]): 0.5 µg/mL (≈ 1.18 µM)
MIC90 ([Clostridium] innocuum [3]): 16 µg/mL (≈ 37.6 µM)
MIC50 [4]: 0.5 µg/mL (≈ 1.18 µM)
MIC90 [4]: 16 µg/mL (≈ 37.6 µM)
MIC50 (Cutibacterium acnes): ≤ 0.03 µg/mL
MIC90 (Cutibacterium acnes): 2 µg/mL (≈ 4.71 µM)
MIC50 (Anaerococcus prevotii [5]): 0.125 µg/mL (≈ 0.294 µM)
MIC90 (Anaerococcus prevotii [5]): 64 µg/mL (≈ 151 µM)
MIC50 (Finegoldia magna [6]): 0.5 µg/mL (≈ 1.18 µM)
MIC90 (Finegoldia magna [6]): 2 µg/mL (≈ 4.71 µM)
MIC50 [7]: 0.125 µg/mL (≈ 0.294 µM)
MIC90 [7]: > 64 µg/mL
MIC50 [8]: 0.125 µg/mL (≈ 0.294 µM)
MIC90 [8]: 0.5 µg/mL (≈ 1.18 µM)
MIC50 (Parvimonas micra [9]): 0.125 µg/mL (≈ 0.294 µM)
MIC90 (Parvimonas micra [9]): 0.5 µg/mL (≈ 1.18 µM)
MIC50 (Bacteroides fragilis [10]): 0.5 µg/mL (≈ 1.18 µM)
MIC90 (Bacteroides fragilis [10]): 2 µg/mL (≈ 4.71 µM)
MIC50 (Bacteroides stercoris): 2 µg/mL (≈ 4.71 µM)
MIC90 (Bacteroides stercoris): > 64 µg/mL
Activity (Bacteroides fragilis [11]): 10%
Activity (Bacteroides ovatus): 20%
Activity [12]: 20%
MIC50 [13]: 2 µg/mL (≈ 4.71 µM)
MIC90 [13]: > 64 µg/mL
MIC50 (Bacteroides uniformis [14]): 2 µg/mL (≈ 4.71 µM)
MIC90 (Bacteroides uniformis [14]): > 64 µg/mL
MIC50 (Phocaeicola vulgatus): 2 µg/mL (≈ 4.71 µM)
MIC90 (Phocaeicola vulgatus): > 64 µg/mL
MIC50 [15]: 2 µg/mL (≈ 4.71 µM)
MIC90 [15]: > 64 µg/mL
MIC50 [16]: ≤ 0.03 µg/mL
MIC90 [16]: 64 µg/mL (≈ 151 µM)
MIC50 (Porphyromonas somerae [17]): ≤ 0.03 µg/mL
MIC90 (Porphyromonas somerae [17]): 64 µg/mL (≈ 151 µM)
Activity (Bacteroides uniformis [18]): 20%
Activity (Parabacteroides merdae): 20%
Activity [19]: 12%
Activity (Porphyromonas somerae [20]): 12%
Activity (Prevotella bivia): 21%
Activity (Clostridium cadaveris): 23%
Activity [21]: 23%
Activity ([Clostridium] innocuum [22]): 23%
Activity [23]: 23%
Activity (Anaerococcus prevotii [24]): 18%
Activity (Anaerococcus tetradius): 18%
Activity (Finegoldia magna [25]): 0%
Activity [26]: 0%
Activity (Parvimonas micra [27]): 0%
MIC50 (Anaerococcus vaginalis): 0.125 µg/mL (≈ 0.294 µM)
MIC90 (Anaerococcus vaginalis): 64 µg/mL (≈ 151 µM)

C[C@@H](O)[C@H]1C(=O)N2C(C(=O)O)=C(S[C@@H]3CN[C@H](C(=O)Nc4cccc(C(=O)O)c4)C3)[C@H](C)[C@H]12 [ERTAPENEM]
MIC50 (Clostridium perfringens): 0.06 µg/mL (≈ 0.126 µM)
MIC90 (Clostridium perfringens): 0.125 µg/mL (≈ 0.263 µM)
MIC50 [1]: 0.25 µg/mL (≈ 0.526 µM)
MIC90 [1]: 2 µg/mL (≈ 4.21 µM)
MIC50 [2]: 0.25 µg/mL (≈ 0.526 µM)
MIC90 [2]: 2 µg/mL (≈ 4.21 µM)
MIC50 ([Clostridium] innocuum [3]): 0.25 µg/mL (≈ 0.526 µM)
MIC90 ([Clostridium] innocuum [3]): 2 µg/mL (≈ 4.21 µM)
MIC50 [4]: 0.25 µg/mL (≈ 0.526 µM)
MIC90 [4]: 2 µg/mL (≈ 4.21 µM)
MIC50 (Cutibacterium acnes): 0.125 µg/mL (≈ 0.263 µM)
MIC90 (Cutibacterium acnes): 0.25 µg/mL (≈ 0.526 µM)
MIC50 (Anaerococcus prevotii [5]): 0.125 µg/mL (≈ 0.263 µM)
MIC90 (Anaerococcus prevotii [5]): 0.25 µg/mL (≈ 0.526 µM)
MIC50 (Finegoldia magna [6]): 0.06 µg/mL (≈ 0.126 µM)
MIC90 (Finegoldia magna [6]): 0.125 µg/mL (≈ 0.263 µM)
MIC50 [7]: ≤ 0.015 µg/mL
MIC90 [7]: 0.25 µg/mL (≈ 0.526 µM)
MIC50 [8]: 0.25 µg/mL (≈ 0.526 µM)
MIC90 [8]: 0.5 µg/mL (≈ 1.05 µM)
MIC50 (Parvimonas micra [9]): 0.25 µg/mL (≈ 0.526 µM)
MIC90 (Parvimonas micra [9]): 0.5 µg/mL (≈ 1.05 µM)
MIC50 (Bacteroides fragilis [10]): 0.25 µg/mL (≈ 0.526 µM)
MIC90 (Bacteroides fragilis [10]): 1 µg/mL (≈ 2.1 µM)
MIC50 (Bacteroides stercoris): 1 µg/mL (≈ 2.1 µM)
MIC90 (Bacteroides stercoris): 2 µg/mL (≈ 4.21 µM)
Activity (Bacteroides fragilis [11]): 0%
Activity (Bacteroides ovatus): 0%
Activity [12]: 0%
MIC50 [13]: 1 µg/mL (≈ 2.1 µM)
MIC90 [13]: 2 µg/mL (≈ 4.21 µM)
MIC50 (Bacteroides uniformis [14]): 1 µg/mL (≈ 2.1 µM)
MIC90 (Bacteroides uniformis [14]): 2 µg/mL (≈ 4.21 µM)
MIC50 (Phocaeicola vulgatus): 1 µg/mL (≈ 2.1 µM)
MIC90 (Phocaeicola vulgatus): 2 µg/mL (≈ 4.21 µM)
MIC50 [15]: 1 µg/mL (≈ 2.1 µM)
MIC90 [15]: 2 µg/mL (≈ 4.21 µM)
MIC50 [16]: ≤ 0.015 µg/mL
MIC90 [16]: 0.06 µg/mL (≈ 0.126 µM)
MIC50 (Porphyromonas somerae [17]): ≤ 0.015 µg/mL
MIC90 (Porphyromonas somerae [17]): 0.06 µg/mL (≈ 0.126 µM)
Activity (Bacteroides uniformis [18]): 0%
Activity (Parabacteroides merdae): 0%
Activity [19]: 0%
Activity (Porphyromonas somerae [20]): 0%
Activity (Prevotella bivia): 0%
Activity (Clostridium cadaveris): 0%
Activity [21]: 0%
Activity ([Clostridium] innocuum [22]): 0%
Activity [23]: 0%
Activity (Anaerococcus prevotii [24]): 0%
Activity (Anaerococcus tetradius): 0%
Activity (Finegoldia magna [25]): 0%
Activity [26]: 0%
Activity (Parvimonas micra [27]): 0%
MIC50 (Anaerococcus vaginalis): 0.125 µg/mL (≈ 0.263 µM)
MIC90 (Anaerococcus vaginalis): 0.25 µg/mL (≈ 0.526 µM)
